# In PMC6420351 (ACS chemical biology, 2019):
# How the values were obtained:
# cannabinoid receptor 2 = details: cited from earlier work
# [1] = Detection and quantification of abn-CBD in the ocular tissues; assay type: in vivo, Balb/cJ mice
# Procedure, shortened: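 Balb/cJ mice (5–8 weeks, dark-adapted ≥24 h) given a single i.p. 15 mg kg−1 dose. At 1–15 h mice were anaesthetised with ketamine and PBS-perfused. Eyes homogenised in PBS/methanol with 100 pmol deuterated test-compound internal standard, then hexane-extracted, dried and redissolved in ethanol. Quantified by LC/MS on a C18 column (70–100% methanol/water over 10 min), positive-mode ESI ion trap.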
# [2] = test system: visual cycle retinoid flow; assay: Visual chromophore regeneration after flash; assay type: in vivo, Balb/cJ mice; details: 0.25 mg of compound 1.5 h prior to flash bleaching 75% of rhodopsin
# Procedure, shortened: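 Dark-adapted (≥24 h) Balb/cJ mice given 0.25 mg test compound or DMSO 1.5 h before a flash bleaching 75% of rhodopsin. Kept dark, euthanised 1 min–8 h later; eyes frozen in liquid nitrogen. Under dim red light, eyes homogenised in 40 mM hydroxylamine in PBS/methanol (20 min RT), then hexane-extracted. Normal-phase HPLC (step ethyl acetate/hexane gradient) read at 325 and 360 nm, quantified against standards; n = 4, mean ± sd.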
# LRAT = target: T1, LRAT (Bos taurus, UniProt Q9BGL2); assay: Retinol esterification assay in RPE microsomes; assay type: biochemical; details: bovine RPE microsomes preincubated with 10–50 μM
# T1 sequence (Q9BGL2 1-230): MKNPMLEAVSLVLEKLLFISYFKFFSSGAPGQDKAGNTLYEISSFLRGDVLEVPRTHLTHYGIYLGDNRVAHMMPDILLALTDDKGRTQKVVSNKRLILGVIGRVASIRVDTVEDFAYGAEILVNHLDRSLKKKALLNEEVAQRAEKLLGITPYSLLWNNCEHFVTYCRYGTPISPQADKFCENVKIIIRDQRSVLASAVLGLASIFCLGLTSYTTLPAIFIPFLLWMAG
# Procedure, shortened: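 UV-treated bovine RPE microsomes (~100 μg total protein) in 20 mM Tris/HCl pH 7.4, 1 mM DTT, 1% BSA. Test compound (10, 20 or 50 μM) added before atROL (final 10 μM). Initial rate taken after 5 min at RT, quenched with methanol, extracted with hexane. Normal-phase HPLC (isocratic 10% ethyl acetate/hexane, 325 nm). Retinyl esters quantified against synthetic standards.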
# cannabinoid receptor 1 = details: cited from earlier work
# [3] = test system: recovery of visual sensitivity; assay: Scotopic full-field ERG recovery after photobleach; assay type: in vivo, Balb/cJ mice; details: 30 mg/kg; ERG 4 h after flash bleaching ~50% of visual pigment
# CRBP2 = target: T2, CRBP2 (Homo sapiens, UniProt P50120); assay: Fluorescence-binding assay with CRBP2
# T2 sequence (P50120 1-134): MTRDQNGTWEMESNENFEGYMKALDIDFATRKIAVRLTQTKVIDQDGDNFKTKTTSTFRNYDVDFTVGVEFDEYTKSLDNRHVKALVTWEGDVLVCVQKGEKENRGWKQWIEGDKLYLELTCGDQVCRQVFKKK
# RPE65 = RPE65 (Bos taurus, UniProt Q28175); assay: RPE65 isomerization activity assay in RPE microsomes; assay type: biochemical; details: bovine RPE microsomes preincubated with 10–50 μM
# Chain of RPE65 (Q28175 whole entry): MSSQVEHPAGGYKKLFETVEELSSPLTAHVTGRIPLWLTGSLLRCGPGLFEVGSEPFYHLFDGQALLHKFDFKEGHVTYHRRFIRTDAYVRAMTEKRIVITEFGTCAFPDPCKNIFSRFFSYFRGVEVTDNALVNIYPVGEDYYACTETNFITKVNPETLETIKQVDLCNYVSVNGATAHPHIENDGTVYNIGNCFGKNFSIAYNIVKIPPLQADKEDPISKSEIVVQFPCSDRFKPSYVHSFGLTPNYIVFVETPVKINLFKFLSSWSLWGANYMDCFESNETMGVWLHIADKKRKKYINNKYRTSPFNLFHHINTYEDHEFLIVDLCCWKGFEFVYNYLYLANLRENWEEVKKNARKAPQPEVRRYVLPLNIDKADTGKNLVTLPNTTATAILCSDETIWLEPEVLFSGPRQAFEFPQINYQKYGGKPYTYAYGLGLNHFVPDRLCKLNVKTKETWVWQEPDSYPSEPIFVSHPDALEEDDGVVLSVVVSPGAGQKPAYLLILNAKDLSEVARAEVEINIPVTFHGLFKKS
# Procedure, shortened: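 UV-bleached bovine RPE microsomes were the RPE65 source, reacting in the presence of CRALBP. Microsomes preincubated with 10–50 μM test compound (1:1 to 1:5 molar excess). Reaction started with atROL (final 10 μM) and run at 30 °C for 30 min. Products extracted with hexane and analysed by normal-phase HPLC.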
# CRBP1 [4] = target: T3, CRBP1 (Homo sapiens, UniProt P09455); assay: Fluorescence atROL-replacing; assay type: binding; details: for binding to CRBP1: fluorescence titration of holo-CRBP1, 0–10 μM range for O-1918
# T3 sequence (P09455 1-135): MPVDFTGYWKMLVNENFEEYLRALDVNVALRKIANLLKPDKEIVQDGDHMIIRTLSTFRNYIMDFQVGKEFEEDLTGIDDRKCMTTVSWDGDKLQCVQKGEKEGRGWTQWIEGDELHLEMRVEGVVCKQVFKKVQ
# [5] = test system: light-induced retinal damage; assay: Bright light-induced retinal degeneration; assay type: in vivo, Balb/cJ mice; details: IP injection 1.5 h prior to light; OCT and histology a week later
# RDH5 = target: T4, RDH5 (Bos taurus, UniProt Q27979); assay: 11-cis-retinol oxidation assay in RPE microsomes; assay type: biochemical; details: bovine RPE microsomes preincubated with 10–50 μM
# T4 sequence (Q27979 1-318): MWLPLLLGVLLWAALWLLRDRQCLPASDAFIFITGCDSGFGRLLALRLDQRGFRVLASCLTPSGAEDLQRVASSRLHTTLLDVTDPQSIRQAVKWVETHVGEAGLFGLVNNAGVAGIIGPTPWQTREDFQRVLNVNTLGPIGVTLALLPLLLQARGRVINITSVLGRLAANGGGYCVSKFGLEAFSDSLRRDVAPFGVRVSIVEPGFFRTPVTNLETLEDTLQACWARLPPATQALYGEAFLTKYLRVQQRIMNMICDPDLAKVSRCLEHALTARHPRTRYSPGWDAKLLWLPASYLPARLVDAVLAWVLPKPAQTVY
# Procedure, shortened: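 Bovine RPE microsomes (~100 μg total protein) preincubated with 10–50 μM test compound (1:1 to 1:5 molar excess) in 20 mM Tris/HCl pH 8.0, 1% BSA, 20 μM NAD+. 11-cis-Retinol (10 μM) added; 30 °C, 10 min. Stopped with methanol containing 40 mM hydroxylamine, 15 min RT. Hexane extract run on normal-phase HPLC (isocratic 10% ethyl acetate/hexane), detected at 325 nm.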
# rodents = details: previous studies of wound healing, vasodilation, diabetes; cited from earlier work
# CRBP3 = target: T5, CRBP3 (Homo sapiens, UniProt P82980); assay: Co-crystallization / X-ray structure of CRBP3 with ligand; assay type: binding; details: crystal structure PDB 6E5W
# T5 sequence (P82980 1-135): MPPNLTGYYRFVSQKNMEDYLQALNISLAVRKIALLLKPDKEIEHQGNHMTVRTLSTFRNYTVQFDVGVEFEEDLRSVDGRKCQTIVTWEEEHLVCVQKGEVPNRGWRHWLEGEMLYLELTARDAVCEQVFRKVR
# Procedure, shortened: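 Apo-CRBP3 (8 mg mL−1) preincubated 15 min with 300 μM test compound. Drops made from 1 μL protein plus 1 μL 0.2 M sodium malonate pH 5.0, 20% PEG 3350 (w/v). Grown by sitting-drop vapour diffusion at RT.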
# CRBP4 = target: T6, CRBP4 (Homo sapiens, UniProt Q96R05); assay: Co-crystallization / X-ray structure of CRBP4 with ligand; assay type: binding; details: crystal structure PDB 6E6K
# T6 sequence (Q96R05 1-134): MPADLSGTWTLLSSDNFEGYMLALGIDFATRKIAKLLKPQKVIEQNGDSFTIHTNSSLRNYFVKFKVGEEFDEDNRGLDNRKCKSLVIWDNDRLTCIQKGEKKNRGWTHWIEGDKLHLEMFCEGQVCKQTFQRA
# Procedure, shortened: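 CRBP4 purified with a final 0–0.5 M NaCl gradient in 10 mM Tris/HCl pH 8.0, then concentrated to 6 mg mL−1. Protein preincubated with test compound. Crystallised in 0.2 M NaCl, 0.1 M BisTris pH 6.5, 25% PEG 3350 (w/v) by sitting-drop vapour diffusion at RT.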
# CRBP1 [6] = details: read-out: affinity for atROL; cited from earlier work
structure (smiles),measurement,setting,value
"C=C(C)[C@@H]1CCC(C)=C[C@H]1c1c(O)cc(O)cc1CCCCC [abn-CBD, 4-[(1R,6R)-3-Methyl-6-prop-1-en-2-ylcyclohex-2-en-1-yl]-5-pentylbenzene-1,3-diol]",interaction with cannabinoid receptor 2,cannabinoid receptor 2,does not interact
same,half-life,"[1]; Balb/cJ, mouse, eye (PBS-perfused, homogenised), ip, 15 mg/kg",~7 h
same,time of maximum ocular level after the injection,[1]; single IP dose 15 mg kg^−1,2 h
same,maximum ocular level,"[1]; single IP dose 15 mg kg^−1, PBS-perfused mouse eyes",58 pmol/eye
same,atROL level during chromophore regeneration,[2],transient accumulation of atROL
same,rate of 11-cis-retinal regeneration,[2],noticeably slower
same,rate of all-trans-retinal clearance vs control,[2],no differences
same,effect on LRAT enzymatic activity,LRAT,did not cause a measurable decline
same,interaction with cannabinoid receptor 1,cannabinoid receptor 1,does not interact
same,recovery of a-wave and b-wave amplitudes after light illumination,[3],slower
same,interaction with CRBP2,CRBP2,absence of interaction
same,effect on RPE65 enzymatic activity,RPE65,did not cause a measurable decline
same,Ki,CRBP1 [4],~67 nM
same,protection against light-induced retinal damage,[5],largely protected against the light-induced retinal damage
same,effect on RDH5 enzymatic activity,RDH5,did not cause a measurable decline
same,toxicity in rodents,rodents,did not report toxicity
same,binding to CRBP3,CRBP3,bind abn-CBD similarly to CRBP1
same,binding to CRBP4,CRBP4,bind abn-CBD similarly to CRBP1
"C=C(C)[C@@H]1CCC(C)=C[C@H]1c1c(C)cc(O)cc1O [abn-CBDO, 5-methyl-4-[(1R,6R)-3-methyl-6-prop-1-en-2-ylcyclohex-2-en-1-yl]benzene-1,3-diol]",apparent affinity lowered compared with abn-CBD,CRBP1 [4]; fold change of Ki vs abn-CBD,4.3 times
C=C(C)[C@H]1CC=C(C)CC1 [limonene],binding to CRBP1,CRBP1 [4],did not observe limonene interacting
"C=C(C)[C@@H]1CCC(C)=CC1c1c(O)cc(C)cc1O (stereo partly drawn) [CBDO, 5-methyl-2-[(6R)-3-methyl-6-prop-1-en-2-ylcyclohex-2-en-1-yl]benzene-1,3-diol]",Ki,CRBP1 [4],~1700 nM
same,fold increase of the Ki value,CRBP1 [4]; further increase relative to abn-CBDO,6.3 fold
"C=C(C)[C@@H]1CCC(C)=C[C@H]1c1c(OC)cc(C)cc1OC [O-1918, 1,3-dimethoxy-5-methyl-2-[(1R,6R)-3-methyl-6-prop-1-en-2-ylcyclohex-2-en-1-yl]benzene]",binding to CRBP1,CRBP1 [4],abolished the meaningful binding
"CC1=C(/C=C/C(C)=C/C=C/C(C)=C/CO)C(C)(C)CCC1 [atROL, all-trans-retinol]",Kd,CRBP1 [6],< 1 nM
same,Ki,CRBP1 [4],~34 nM
